Assay results published in ChEMBL document CHEMBL4689842, “EUbOPEN Chemogenomics Library wave 1” (2021).

Key:
Format in all cases: toxicity, cell-based
Fibroblast [1] = assay: Multiplex assay against human fibroblast
Procedure, shortened: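 On a CQ1 microscope at 37°C and 5% CO2, live cells were imaged after compound addition. They had been stained at seeding with Hoechst33342, BioTracker Green Microtubule Cytoskeleton Dye, MitoTracker Red and Annexin V Alexa Fluor 680. CellPathfinder machine-learning gating assigned cells to Hoechst high-intensity objects or normal cells, normal cells to healthy, pyknosed or fragmented nuclei, and pyknosed cells to mitotic or apoptotic. Tubulin, mitochondrial-mass and membrane-permeability phenotypes are per cents of healthy-nucleus cells.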

HEK-293T = assay: Incucyte cell viability with HEK293T; settings: human, 10 µM, compound concentration 10 uM; further: filed as whole numbers so only -1 and 0 and 1 occur
Fibroblast [2] = assay: Incucyte cell viability with human fibroblast; settings: 10 µM, compound concentration 10 uM; further: filed as whole numbers so only -1 and 0 and 1 occur
U2OS = assay: Incucyte cell viability with U2OS; settings: human, 10 µM, compound concentration 10 uM; further: filed as whole numbers so only -1 and 0 and 1 occur
[3] = 12 h, 1 µM, compound concentration 1 uM, replicate 1
[4] = 12 h, 1 µM, compound concentration 1 uM, replicate 2
[5] = 12 h, 10 µM, compound concentration 10 uM, replicate 1
[6] = 12 h, 10 µM, compound concentration 10 uM, replicate 2
[7] = 24 h, 1 µM, compound concentration 1 uM, replicate 1
[8] = 24 h, 1 µM, compound concentration 1 uM, replicate 2
[9] = 24 h, 10 µM, compound concentration 10 uM, replicate 1
[10] = 24 h, 10 µM, compound concentration 10 uM, replicate 2
[11] = 0 h, replicate number 1, timepoint 0 hours
[12] = 0 h, replicate number 2, timepoint 0 hours
[13] = 12 h, replicate number 2, timepoint 12 hours
[14] = 18 h, replicate number 1, timepoint 18 hours
[15] = 24 h, replicate number 1, timepoint 24 hours
[16] = 6 h, replicate number 1, timepoint 6 hours
[17] = 12 h, replicate number 1, timepoint 12 hours

CCOc1cc(N2CCC(O)CC2)ccc1Nc1ncc2c(n1)N(C1CCCC1)CCC(=O)N2C
Population Apoptotic (%) (Fibroblast [1]; [3]): 64%
Population Fragmented Nuclei (%) (Fibroblast [1]; [3]): 25%
Population Healthy Nuclei (%) (Fibroblast [1]; [3]): 58%
Population Hoechst High Intensity Objects (%) (Fibroblast [1]; [3]): 12%
Population Membrane Permeable-Phenotype (%) (Fibroblast [1]; [3]): 8%
Population Mitochondria Different-Phenotype (%) (Fibroblast [1]; [3]): 7%
Population Mitotic Cells (%) (Fibroblast [1]; [3]): 35%
Population Normal (%) (Fibroblast [1]; [3]): 87%
Population Pyknosed Nuclei (%) (Fibroblast [1]; [3]): 16%
Population Tubulin-Different-Phenotype (%) (Fibroblast [1]; [3]): 11%
Total Cell Count (Fibroblast [1]; [3]): 197
Population Apoptotic (%) (Fibroblast [1]; [4]): 0%
Population Fragmented Nuclei (%) (Fibroblast [1]; [4]): 46%
Population Healthy Nuclei (%) (Fibroblast [1]; [4]): 48%
Population Hoechst High Intensity Objects (%) (Fibroblast [1]; [4]): 33%
Population Membrane Permeable-Phenotype (%) (Fibroblast [1]; [4]): 17%
Population Mitochondria Different-Phenotype (%) (Fibroblast [1]; [4]): 17%
Population Mitotic Cells (%) (Fibroblast [1]; [4]): 100%
Population Normal (%) (Fibroblast [1]; [4]): 66%
Population Pyknosed Nuclei (%) (Fibroblast [1]; [4]): 4%
Population Tubulin-Different-Phenotype (%) (Fibroblast [1]; [4]): 39%
Total Cell Count (Fibroblast [1]; [4]): 71
Population Apoptotic (%) (Fibroblast [1]; [5]): 84%
Population Fragmented Nuclei (%) (Fibroblast [1]; [5]): 23%
Population Healthy Nuclei (%) (Fibroblast [1]; [5]): 58%
Population Hoechst High Intensity Objects (%) (Fibroblast [1]; [5]): 14%
Population Membrane Permeable-Phenotype (%) (Fibroblast [1]; [5]): 8%
Population Mitochondria Different-Phenotype (%) (Fibroblast [1]; [5]): 2%
Population Mitotic Cells (%) (Fibroblast [1]; [5]): 15%
Population Normal (%) (Fibroblast [1]; [5]): 85%
Population Pyknosed Nuclei (%) (Fibroblast [1]; [5]): 17%
Population Tubulin-Different-Phenotype (%) (Fibroblast [1]; [5]): 1%
Total Cell Count (Fibroblast [1]; [5]): 291
Population Apoptotic (%) (Fibroblast [1]; [6]): 37%
Population Fragmented Nuclei (%) (Fibroblast [1]; [6]): 50%
Population Healthy Nuclei (%) (Fibroblast [1]; [6]): 36%
Population Hoechst High Intensity Objects (%) (Fibroblast [1]; [6]): 29%
Population Membrane Permeable-Phenotype (%) (Fibroblast [1]; [6]): 27%
Population Mitochondria Different-Phenotype (%) (Fibroblast [1]; [6]): 4%
Population Mitotic Cells (%) (Fibroblast [1]; [6]): 62%
Population Normal (%) (Fibroblast [1]; [6]): 70%
Population Pyknosed Nuclei (%) (Fibroblast [1]; [6]): 13%
Population Tubulin-Different-Phenotype (%) (Fibroblast [1]; [6]): 18%
Population Apoptotic (%) (Fibroblast [1]; [7]): 72%
Population Fragmented Nuclei (%) (Fibroblast [1]; [7]): 27%
Population Healthy Nuclei (%) (Fibroblast [1]; [7]): 56%
Population Hoechst High Intensity Objects (%) (Fibroblast [1]; [7]): 12%
Population Membrane Permeable-Phenotype (%) (Fibroblast [1]; [7]): 6%
Population Mitochondria Different-Phenotype (%) (Fibroblast [1]; [7]): 6%
Population Mitotic Cells (%) (Fibroblast [1]; [7]): 27%
Population Normal (%) (Fibroblast [1]; [7]): 87%
Population Pyknosed Nuclei (%) (Fibroblast [1]; [7]): 15%
Population Tubulin-Different-Phenotype (%) (Fibroblast [1]; [7]): 7%
Total Cell Count (Fibroblast [1]; [7]): 211
Population Apoptotic (%) (Fibroblast [1]; [8]): 66%
Population Fragmented Nuclei (%) (Fibroblast [1]; [8]): 57%
Population Healthy Nuclei (%) (Fibroblast [1]; [8]): 35%
Population Hoechst High Intensity Objects (%) (Fibroblast [1]; [8]): 40%
Population Membrane Permeable-Phenotype (%) (Fibroblast [1]; [8]): 26%
Population Mitochondria Different-Phenotype (%) (Fibroblast [1]; [8]): 20%
Population Mitotic Cells (%) (Fibroblast [1]; [8]): 33%
Population Normal (%) (Fibroblast [1]; [8]): 59%
Population Pyknosed Nuclei (%) (Fibroblast [1]; [8]): 7%
Population Tubulin-Different-Phenotype (%) (Fibroblast [1]; [8]): 26%
Total Cell Count (Fibroblast [1]; [8]): 71
Population Apoptotic (%) (Fibroblast [1]; [9]): 67%
Population Fragmented Nuclei (%) (Fibroblast [1]; [9]): 17%
Population Healthy Nuclei (%) (Fibroblast [1]; [9]): 62%
Population Hoechst High Intensity Objects (%) (Fibroblast [1]; [9]): 19%
Population Membrane Permeable-Phenotype (%) (Fibroblast [1]; [9]): 5%
Population Mitochondria Different-Phenotype (%) (Fibroblast [1]; [9]): 1%
Population Mitotic Cells (%) (Fibroblast [1]; [9]): 32%
Population Normal (%) (Fibroblast [1]; [9]): 80%
Population Pyknosed Nuclei (%) (Fibroblast [1]; [9]): 19%
Population Tubulin-Different-Phenotype (%) (Fibroblast [1]; [9]): 1%
Total Cell Count (Fibroblast [1]; [9]): 308
Population Apoptotic (%) (Fibroblast [1]; [10]): 60%
Population Fragmented Nuclei (%) (Fibroblast [1]; [10]): 40%
Population Healthy Nuclei (%) (Fibroblast [1]; [10]): 50%
Population Hoechst High Intensity Objects (%) (Fibroblast [1]; [10]): 28%
Population Membrane Permeable-Phenotype (%) (Fibroblast [1]; [10]): 18%
Population Mitochondria Different-Phenotype (%) (Fibroblast [1]; [10]): 3%
Population Mitotic Cells (%) (Fibroblast [1]; [10]): 40%
Population Normal (%) (Fibroblast [1]; [10]): 72%
Population Pyknosed Nuclei (%) (Fibroblast [1]; [10]): 9%
Population Tubulin-Different-Phenotype (%) (Fibroblast [1]; [10]): 14%
Total Cell Count (Fibroblast [1]; [10]): 75
Growth Rate (HEK-293T; [11]): 0
Growth Rate (HEK-293T; [12]): 1
Growth Rate (HEK-293T; [13]): 1
Growth Rate (HEK-293T; [14]): 1
Growth Rate (HEK-293T; [15]): 0
Growth Rate (Fibroblast [2]; [11]): 1
Growth Rate (Fibroblast [2]; [12]): 0
Growth Rate (Fibroblast [2]; [16]): 0
Growth Rate (Fibroblast [2]; 6 h, replicate number 2, timepoint 6 hours): 1
Growth Rate (Fibroblast [2]; [17]): 0
Growth Rate (Fibroblast [2]; [13]): 1
Growth Rate (Fibroblast [2]; [14]): 0
Growth Rate (Fibroblast [2]; [15]): 0
Growth Rate (U2OS; [12]): 0
Growth Rate (U2OS; [16]): 0
Growth Rate (U2OS; [17]): 1
Growth Rate (U2OS; [13]): 0
Growth Rate (U2OS; [14]): 0
Growth Rate (U2OS; [15]): 0
